Source: ChEMBL document CHEMBL1155856, “Synthesis and anti-inflammatory activity of 2-(2-aroylaroxy)-4,6-dimethoxy pyrimidines” (Bioorg Med Chem Lett, 2008)
Active and inactive are the calls of the source. The rule behind the calls is not given here.

Experiments:
[1] = test system: Rattus norvegicus; assay: Antiinflammatory activity against carrageenan-induced acute paw edema in albino rat assessed as reduction of edema at 20 mg/kg, po after 3 hrs relative to control; assay type: functional
In short: (§1)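 Groups of five rats (125–160 g) dosed with test compound; 30 min later 0.2 mL of 1% carrageenan in 0.9% NaCl injected subcutaneously into the plantar aponeurosis of the hind paw. Paw volume read by water plethysmometer at baseline and at 3 h. Mean increase compared with carrageenan-only control group (five rats); % inhibition = (1 − Gt/Gc) × 100.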

[2] = test system: Rattus norvegicus; assay: Antiinflammatory activity against carrageenan-induced acute paw edema in albino rat assessed as reduction of edema at 40 mg/kg, po after 3 hrs relative to control; assay type: functional; in short: as §1
[3] = test system: Rattus norvegicus; assay: Antiinflammatory activity against carrageenan-induced acute paw edema in albino rat assessed as reduction of edema at 80 mg/kg, po after 3 hrs relative to control; assay type: functional; in short: as §1
[4] = test system: Rattus norvegicus; assay: Toxicity in albino rat with hyperemia assessed as ulcerogenic activity at 100 mg/kg, po after 5 hrs; assay type: organism-based; design: dose 100 mg/kg, route oral; conditions: in vivo
In short: (§2)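 Groups of 10 rats (200–230 g) fasted 24 h, then given an oral dose of test compound; controls undosed. Killed 5 h after dosing. Stomach and small intestine examined under microscope for hyperaemia, epithelial shedding, petechiae, frank haemorrhage, and erosion or discrete ulceration with or without perforation; scored as % of animals affected.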

[5] = test system: Rattus norvegicus; assay: Toxicity in albino rat with hyperemia assessed as ulcerogenic activity at 200 mg/kg, po after 5 hrs; assay type: organism-based; design: dose 200 mg/kg, route oral; conditions: in vivo; in short: as §2
[6] = test system: Rattus norvegicus; assay: Toxicity in albino rat with hyperemia assessed as ulcerogenic activity at 400 mg/kg, po after 5 hrs; assay type: organism-based; design: dose 400 mg/kg, route oral; conditions: in vivo; in short: as §2
[7] = test system: Rattus norvegicus; assay: Toxicity in albino rat assessed as ulcerogenic activity at 100 mg/kg, po after 5 hrs; assay type: organism-based; design: dose 100 mg/kg, route oral; conditions: in vivo; in short: as §2
[8] = test system: Rattus norvegicus; assay: Toxicity in albino rat assessed as ulcerogenic activity at 200 mg/kg, po after 5 hrs; assay type: organism-based; design: dose 200 mg/kg, route oral; conditions: in vivo; in short: as §2
[9] = test system: Rattus norvegicus; assay: Toxicity in albino rat assessed as ulcerogenic activity at 400 mg/kg, po after 5 hrs; assay type: organism-based; design: dose 400 mg/kg, route oral; conditions: in vivo; in short: as §2
[10] = species on record: Oryctolagus cuniculus; assay: Inhibition of rabbit distal colon cyclooxygenase at 10 uM
In short: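 Microsomal fraction from rabbit distal colon mucosa, homogenized and washed in 0.1 M Tris pH 8.0, used fresh. Preincubated with test agent 10 min at 37 °C in Tris-HCl pH 8.0 with 2 mM reduced glutathione, 5 mM L-tryptophan and 1 µM hematin. Then 20 µM arachidonic acid with trace [1-14C]arachidonate added, 5 min at 37 °C. Stopped with cold ether/methanol/0.2 M citric acid. PGE2 separated by RP-HPLC and counted by scintillation; inhibition vs paired controls.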

[11] = target: Phospholipase A2 (Rattus norvegicus) (UniProt P04055); assay: Inhibition of rat PLA2 using [14C]oleate labeled autoclaved Escherichia coli at 10 ug
In short: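 Enzyme amount set for 10–15% hydrolysis over 60 min at 37 °C. Stopped with 2.0 N HCl plus fatty-acid-free BSA, centrifuged at 20,000g for 5 min. Released [14C]oleic acid in the supernatant counted by liquid scintillation.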

[12] = Toxicity in po dosed albino mouse; assay type: organism-based; conditions: in vivo, read-out: ALD50
In short: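 Albino mice (25–30 g), in groups of 10, were given test compound at several dose levels. Percent mortality in each group was recorded 24 h after dosing. The approximate 50% lethal dose (ALD50) was calculated by Smith's method.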

[13] = test system: Rattus norvegicus; assay: Antiinflammatory activity against carrageenan-induced acute paw edema in po dosed albino rat assessed as reduction of edema; assay type: functional; in short: as §1

Chain of Phospholipase A2 (Rattus norvegicus) (P04055 whole entry): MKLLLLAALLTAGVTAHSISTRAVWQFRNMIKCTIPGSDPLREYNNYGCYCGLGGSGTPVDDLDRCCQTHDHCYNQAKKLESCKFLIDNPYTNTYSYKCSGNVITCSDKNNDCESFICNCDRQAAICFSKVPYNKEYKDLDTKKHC

Structure (SMILES)	inhibition in vivo at 20 mg/kg [1] [%]	inhibition in vivo at 40 mg/kg [2] [%]	inhibition in vivo at 80 mg/kg [3] [%]	Activity [4] [%]	Activity [5] [%]	Activity [6] [%]	Activity [7] [%]	Activity [8] [%]	Activity [9] [%]	inhibition [10] [%]	inhibition [11] [%]	LD50 [12] [mg/kg]	ED50 [13] [mg/kg]	Activity [10]
COc1cc(OC)nc(Oc2ccc(F)cc2C(=O)c2ccc(C)cc2)n1	19.4	29.1	58.2	70	90	100	10	20	40	40	20	> 1000	62.5	–
COc1cc(OC)nc(Oc2ccc(C)cc2C(=O)c2ccc(C)cc2)n1	20.2	45.8	55.3	50	70	100	20	30	40	87	10	> 1000	60.2	–
CCCCC1C(=O)N(c2ccccc2)N(c2ccccc2)C1=O [PHENYLBUTAZONE]	29.6	34.1	51.9	30	60	90	30	60	90	89	85	–	–	–
COc1cc(OC)nc(Oc2ccc(Cl)cc2C(=O)c2ccc(Cl)cc2)n1	13.4	29.5	58.7	40	60	100	10	20	40	20	40	> 1000	78.3	–
CC(=O)Oc1ccccc1C(=O)O [ASPIRIN]	29.9	38.8	61.4	30	60	90	80	90	90	99	90	–	–	–
COc1cc(OC)nc(Oc2ccc(F)cc2C(=O)c2ccc(Cl)cc2)n1	29.9	48.6	88.6	30	60	90	10	20	12	–	60	> 1000	51.2	inactive
COc1cc(OC)nc(Oc2ccc(Br)cc2C(=O)c2ccc(Cl)cc2)n1	13.7	33.2	57.7	50	70	90	5	10	15	70	30	> 1000	77.2	–
COc1cc(OC)nc(Oc2ccc(C)cc2C(=O)c2ccc(Cl)cc2)n1	11.5	21.5	45.5	20	40	60	40	50	80	–	80	> 1000	77.5	inactive
